Assay results as given in ChEMBL document CHEMBL1149321, “Synthesis, radiosynthesis, and biological evaluation of carbon-11 and iodine-123 labeled 2beta-carbomethoxy-3beta-[4'-((Z)-2-haloethenyl)phenyl]tropanes: candidate radioligands for in vivo imaging of the serotonin transporter” (J Med Chem, 2004).
Where “and” joins values, the source holds several entries; their conditions need not be identical. Equal values may be shown once.

Key:
[1] = biological target: T1, Sodium-dependent dopamine transporter (Homo sapiens, UniProt Q01959); test: In vitro binding affinity against human dopamine transporter in dog kidney cell line by using [125I]RTI-55 as radioligand; type: cell-based
Procedure, shortened: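 Membranes of MDCK cells stably expressing hDAT, grown in DMEM/10% FBS/geneticin. […] Competitor 12 concentrations 10⁻¹³–10⁻⁵ M in triplicate; GF/B filtration, gamma counting; Ki as geometric mean of ≥3 assays.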

[2] = biological target: T2, Sodium-dependent noradrenaline transporter (Homo sapiens, UniProt P23975); test: In vitro binding affinity against human norepinephrine transporter in human embryonic kidney cell line by using [125I]-RTI-55 radioligand; type: cell-based
[3] = biological target: Sodium-dependent serotonin transporter (Homo sapiens, UniProt P31645); test: biochemical; type: cell-based, kidney
[4] = biological target: T2, Sodium-dependent noradrenaline transporter; test: In vitro binding affinity against human norepinephrine transporter in human embryonic kidney cell line by using [3H]-[…] radioligand; type: cell-based
[5] = biological target: T1, Sodium-dependent dopamine transporter; test: In vitro binding affinity against human dopamine transporter in dog kidney cell line by using [3H]WIN-35428 as the radiotracer; type: cell-based
[6] = biological target: T1, Sodium-dependent dopamine transporter; test: In vitro binding affinity against human dopamine transporter in dog kidney cell line using [125I]RTI-55 as radioligand; type: cell-based
[7] = biological target: T2, Sodium-dependent noradrenaline transporter; test: In vitro binding affinity against human norepinephrine transporter in human embryonic kidney cell line using [125I]RTI-55 as radioligand; type: cell-based

Sequence of Sodium-dependent serotonin transporter (P31645 whole entry): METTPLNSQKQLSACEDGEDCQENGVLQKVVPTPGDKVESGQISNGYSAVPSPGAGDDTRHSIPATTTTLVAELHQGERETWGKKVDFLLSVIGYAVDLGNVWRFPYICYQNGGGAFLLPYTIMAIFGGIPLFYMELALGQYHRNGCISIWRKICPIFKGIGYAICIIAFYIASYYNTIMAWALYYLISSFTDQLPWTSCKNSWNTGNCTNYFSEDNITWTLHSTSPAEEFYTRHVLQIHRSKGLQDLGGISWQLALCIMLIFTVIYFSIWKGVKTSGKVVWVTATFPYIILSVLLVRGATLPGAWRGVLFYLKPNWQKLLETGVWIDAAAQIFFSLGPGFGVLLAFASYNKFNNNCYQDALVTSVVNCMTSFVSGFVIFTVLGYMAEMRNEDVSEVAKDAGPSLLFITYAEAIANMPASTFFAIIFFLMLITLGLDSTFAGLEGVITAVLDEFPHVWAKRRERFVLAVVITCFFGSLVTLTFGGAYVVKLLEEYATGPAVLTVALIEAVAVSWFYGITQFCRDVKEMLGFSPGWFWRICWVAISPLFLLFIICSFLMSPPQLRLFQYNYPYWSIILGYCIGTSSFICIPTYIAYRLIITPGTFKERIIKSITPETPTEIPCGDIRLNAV
T2 sequence (P23975 whole entry): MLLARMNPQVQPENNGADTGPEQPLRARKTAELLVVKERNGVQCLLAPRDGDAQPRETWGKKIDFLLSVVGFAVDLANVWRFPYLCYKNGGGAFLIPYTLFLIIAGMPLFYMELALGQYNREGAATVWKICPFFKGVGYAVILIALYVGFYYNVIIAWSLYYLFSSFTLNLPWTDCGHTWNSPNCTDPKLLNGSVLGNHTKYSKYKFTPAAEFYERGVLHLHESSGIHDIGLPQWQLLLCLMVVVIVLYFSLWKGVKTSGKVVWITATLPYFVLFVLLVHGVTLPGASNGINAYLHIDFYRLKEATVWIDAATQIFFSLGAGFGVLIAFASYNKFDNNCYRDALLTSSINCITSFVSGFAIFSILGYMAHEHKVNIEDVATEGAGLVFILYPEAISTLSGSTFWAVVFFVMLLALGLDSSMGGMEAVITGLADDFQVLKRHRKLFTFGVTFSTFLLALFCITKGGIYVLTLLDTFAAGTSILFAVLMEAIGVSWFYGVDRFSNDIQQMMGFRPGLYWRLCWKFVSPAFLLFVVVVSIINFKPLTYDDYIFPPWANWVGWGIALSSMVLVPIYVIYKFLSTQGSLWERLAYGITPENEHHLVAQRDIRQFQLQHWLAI
T1 sequence (Q01959 whole entry): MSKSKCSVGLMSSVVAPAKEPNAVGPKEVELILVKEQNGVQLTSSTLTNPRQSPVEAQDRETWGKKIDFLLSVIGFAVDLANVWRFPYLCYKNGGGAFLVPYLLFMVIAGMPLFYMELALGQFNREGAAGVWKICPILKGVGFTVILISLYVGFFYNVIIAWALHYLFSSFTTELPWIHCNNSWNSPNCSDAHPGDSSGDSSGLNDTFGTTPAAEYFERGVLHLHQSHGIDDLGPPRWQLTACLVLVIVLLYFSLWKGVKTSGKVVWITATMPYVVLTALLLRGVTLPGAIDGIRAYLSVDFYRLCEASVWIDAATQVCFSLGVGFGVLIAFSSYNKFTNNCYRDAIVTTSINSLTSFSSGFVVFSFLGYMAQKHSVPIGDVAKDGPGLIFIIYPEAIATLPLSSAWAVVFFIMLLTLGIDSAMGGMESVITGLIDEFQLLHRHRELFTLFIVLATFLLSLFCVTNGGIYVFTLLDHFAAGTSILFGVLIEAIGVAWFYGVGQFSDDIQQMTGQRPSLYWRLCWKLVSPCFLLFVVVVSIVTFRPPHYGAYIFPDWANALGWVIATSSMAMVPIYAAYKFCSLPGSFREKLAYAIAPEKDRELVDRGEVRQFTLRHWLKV

Row | SMILES | Ki [1] | Ki [2] | Ki [3] | Ki [4] | Ki [5] | Ki [6] | Ki ([6]; kidney) | Ki [7]
1 | COC(=O)C1C(c2ccc(/C=C\I)cc2)CC2CCC1N2C (centres undefined) | 22 nM | 450 nM | 0.11 nM | – | – | – | – | –
2 | COC(=O)C1C2CCC(CC1c1ccc(I)cc1)N2 (centres undefined) | 0.69 nM | – | 0.36 nM | 7.5 nM | – | – | – | –
3 | COC(=O)C1C2CCC(CC1c1ccc(/C=C\Br)cc1)N2 (centres undefined) | 3.9 nM | 2.5 nM | 0.04 nM | – | – | – | – | –
4 | CN1C2CCC1C(C(=O)Oc1ccccc1)C(c1ccc(Cl)cc1)C2 (centres undefined) | – | – | 390 nM | 242 nM | 5.25 nM | – | – | –
5 | COC(=O)C1C(c2ccc(/C=C\Br)cc2)CC2CCC1N2C (centres undefined) | 3.1 nM | 111 nM | 0.08 nM | – | – | – | – | –
6 | COC(=O)C1C2CCC(CC1c1ccc(/C=C\I)cc1)N2 (centres undefined) | 3.5 nM | – | 0.05 nM and 0.04 nM (2×) | – | – | 15 nM | 15 nM | 24 nM
7 | COC(=O)[C@@H]1C2CC[C@H](C[C@@H]1c1ccc(I)cc1)N2C | 1.3 nM | – | 4.2 nM | 36 nM | – | – | – | –
8 | COC(=O)C1C(c2ccc(C=C(Br)Br)cc2)CC2CCC1N2C (centres undefined) | 6.73 nM | 161 nM | 1.35 nM | – | – | – | – | –
9 | COC(=O)C1C2CCC(CC1c1ccc(C=C(Br)Br)cc1)N2 (centres undefined) | 5.6 nM | 5.6 nM | 0.08 nM | – | – | – | – | –
